Laboratory results: ChEMBL document CHEMBL4706563, “Triphenylethylene analogues: Design, synthesis and evaluation of antitumor activity and topoisomerase inhibitors” (Eur J Med Chem, 2020)
The source made the active and inactive calls. The calls are words filed in the database; no cut-off is given here.

How the values were obtained:
Type in all cases: functional
SR = assay: Antiproliferative activity against human SR cells assessed as growth inhibition at 10 uM relative to control; conditions: read-out: GI
Procedure, shortened: (§1)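 NCI 60 human tumour cell line panel screen. Compounds tested at a single dose and growth inhibition (%) determined for each line.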

CCRF-CEM = assay: Antiproliferative activity against human CCRF-CEM cells assessed as growth inhibition at 10 uM relative to control; conditions: read-out: GI
Procedure, shortened: (§2)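 Single-dose screen run by the US National Cancer Institute across its 60-human tumour cell line panel. Each compound was tested at one concentration. Percent growth inhibition was recorded for each cell line.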

HL-60(TB) = assay: Antiproliferative activity against human HL-60(TB) cells assessed as growth inhibition at 10 uM relative to control; conditions: read-out: GI
K562 = assay: Antiproliferative activity against human K562 cells assessed as growth inhibition at 10 uM relative to control; conditions: read-out: GI; procedure, shortened: as §2
MOLT-4 = assay: Antiproliferative activity against human MOLT-4 cells assessed as growth inhibition at 10 uM relative to control; conditions: read-out: GI; procedure, shortened: as §2
RPMI-8226 = assay: Antiproliferative activity against human RPMI-8226 cells assessed as growth inhibition at 10 uM relative to control; conditions: read-out: GI; procedure, shortened: as §2
A549 = assay: Antiproliferative activity against human A549 cells assessed as growth inhibition at 10 uM relative to control; conditions: read-out: GI; procedure, shortened: as §2
EKVX = assay: Antiproliferative activity against human EKVX cells assessed as growth inhibition at 10 uM relative to control; conditions: read-out: GI; procedure, shortened: as §2
HOP-62 = assay: Antiproliferative activity against human HOP-62 cells assessed as growth inhibition at 10 uM relative to control; conditions: read-out: GI; procedure, shortened: as §2
HOP-92 = assay: Antiproliferative activity against human HOP-92 cells assessed as growth inhibition at 10 uM relative to control; conditions: read-out: GI; procedure, shortened: as §2
NCI-H226 = assay: Antiproliferative activity against human NCI-H226 cells assessed as growth inhibition at 10 uM relative to control; conditions: read-out: GI; procedure, shortened: as §2
NCI-H23 = assay: Antiproliferative activity against human NCI-H23 cells assessed as growth inhibition at 10 uM relative to control; procedure, shortened: as §2
NCI-H322M = assay: Antiproliferative activity against human NCI-H322M cells assessed as growth inhibition at 10 uM relative to control; conditions: read-out: GI; procedure, shortened: as §2
NCI-H460 = assay: Antiproliferative activity against human NCI-H460 cells assessed as growth inhibition at 10 uM relative to control; conditions: read-out: GI; procedure, shortened: as §2
NCI-H522 = assay: Antiproliferative activity against human NCI-H522 cells assessed as growth inhibition at 10 uM relative to control; conditions: read-out: GI; procedure, shortened: as §2
COLO 205 = assay: Antiproliferative activity against human COLO 205 cells assessed as growth inhibition at 10 uM relative to control; conditions: read-out: GI; procedure, shortened: as §2
HCC 2998 = assay: Antiproliferative activity against human HCC 2998 cells assessed as growth inhibition at 10 uM relative to control; procedure, shortened: as §2
HCT-116 = assay: Antiproliferative activity against human HCT-116 cells assessed as growth inhibition at 10 uM relative to control; conditions: read-out: GI; procedure, shortened: as §2
HCT-15 = assay: Antiproliferative activity against human HCT-15 cells assessed as growth inhibition at 10 uM relative to control; conditions: read-out: GI; procedure, shortened: as §2
HT-29 = assay: Antiproliferative activity against human HT29 cells assessed as growth inhibition at 10 uM relative to control; conditions: read-out: GI; procedure, shortened: as §2
KM12 = assay: Antiproliferative activity against human KM12 cells assessed as growth inhibition at 10 uM relative to control; conditions: read-out: GI; procedure, shortened: as §2
SW-620 = assay: Antiproliferative activity against human SW-620 cells assessed as growth inhibition at 10 uM relative to control; conditions: read-out: GI; procedure, shortened: as §1
SF-295 = assay: Antiproliferative activity against human SF-295 cells assessed as growth inhibition at 10 uM relative to control; procedure, shortened: as §2
SF-539 = assay: Antiproliferative activity against human SF-539 cells assessed as growth inhibition at 10 uM relative to control; conditions: read-out: GI; procedure, shortened: as §2
SNB-19 = assay: Antiproliferative activity against human SNB-19 cells assessed as growth inhibition at 10 uM relative to control; procedure, shortened: as §1
SNB-75 = assay: Antiproliferative activity against human SNB-75 cells assessed as growth inhibition at 10 uM relative to control; conditions: read-out: GI; procedure, shortened: as §1
U-251 = assay: Antiproliferative activity against human U251 cells assessed as growth inhibition at 10 uM relative to control; conditions: read-out: GI; procedure, shortened: as §1
LOX IMVI = assay: Antiproliferative activity against human LOX IMVI cells assessed as growth inhibition at 10 uM relative to control; conditions: read-out: GI; procedure, shortened: as §2
Malme-3M = assay: Antiproliferative activity against human Malme-3M cells assessed as growth inhibition at 10 uM relative to control; conditions: read-out: GI; procedure, shortened: as §2
M14 = assay: Antiproliferative activity against human M14 cells assessed as growth inhibition at 10 uM relative to control; conditions: read-out: GI; procedure, shortened: as §2
MDA-MB-435 = assay: Antiproliferative activity against human MDA-MB-435 cells assessed as growth inhibition at 10 uM relative to control; conditions: read-out: GI; procedure, shortened: as §2
SK-MEL-2 = assay: Antiproliferative activity against human SK-MEL-2 cells assessed as growth inhibition at 10 uM relative to control; conditions: read-out: GI; procedure, shortened: as §2
SK-MEL-28 = assay: Antiproliferative activity against human SK-MEL-28 cells assessed as growth inhibition at 10 uM relative to control; conditions: read-out: GI; procedure, shortened: as §1
SK-MEL-5 = assay: Antiproliferative activity against human SK-MEL-5 cells assessed as growth inhibition at 10 uM relative to control; conditions: read-out: GI; procedure, shortened: as §1
UACC-257 = assay: Antiproliferative activity against human UACC-257 cells assessed as growth inhibition at 10 uM relative to control; conditions: read-out: GI; procedure, shortened: as §1
UACC-62 = assay: Antiproliferative activity against human UACC-62 cells assessed as growth inhibition at 10 uM relative to control; conditions: read-out: GI; procedure, shortened: as §1
IGROV-1 = assay: Antiproliferative activity against human IGROV-1 cells assessed as growth inhibition at 10 uM relative to control; conditions: read-out: GI; procedure, shortened: as §2
OVCAR-3 = assay: Antiproliferative activity against human OVCAR-3 cells assessed as growth inhibition at 10 uM relative to control; conditions: read-out: GI; procedure, shortened: as §2
OVCAR-4 = assay: Antiproliferative activity against human OVCAR-4 cells assessed as growth inhibition at 10 uM relative to control; conditions: read-out: GI; procedure, shortened: as §2
NCI/ADR-RES = assay: Antiproliferative activity against human NCI/ADR-RES cells assessed as growth inhibition at 10 uM relative to control; conditions: read-out: GI; procedure, shortened: as §2
SK-OV-3 = assay: Antiproliferative activity against human SK-OV-3 cells assessed as growth inhibition at 10 uM relative to control; conditions: read-out: GI; procedure, shortened: as §1
786-0 = assay: Antiproliferative activity against human 786-0 cells assessed as growth inhibition at 10 uM relative to control; conditions: read-out: GI; procedure, shortened: as §2
A498 = assay: Antiproliferative activity against human A498 cells assessed as growth inhibition at 10 uM relative to control; conditions: read-out: GI; procedure, shortened: as §2
ACHN = assay: Antiproliferative activity against human ACHN cells assessed as growth inhibition at 10 uM relative to control; conditions: read-out: GI; procedure, shortened: as §2
CAKI-1 = assay: Antiproliferative activity against human CAKI-1 cells assessed as growth inhibition at 10 uM relative to control; conditions: read-out: GI; procedure, shortened: as §2
SN12C = assay: Antiproliferative activity against human SN12C cells assessed as growth inhibition at 10 uM relative to control; conditions: read-out: GI; procedure, shortened: as §1
TK-10 = assay: Antiproliferative activity against human TK-10 cells assessed as growth inhibition at 10 uM relative to control; conditions: read-out: GI; procedure, shortened: as §1
UO-31 = assay: Antiproliferative activity against human UO-31 cells assessed as growth inhibition at 10 uM relative to control; conditions: read-out: GI; procedure, shortened: as §1
PC-3 = assay: Antiproliferative activity against human PC-3 cells assessed as growth inhibition at 10 uM relative to control; conditions: read-out: GI; procedure, shortened: as §2
DU-145 = assay: Antiproliferative activity against human DU-145 cells assessed as growth inhibition at 10 uM relative to control; conditions: read-out: GI; procedure, shortened: as §2
MCF7 = assay: Antiproliferative activity against human MCF7 cells assessed as growth inhibition at 10 uM relative to control; conditions: read-out: GI; procedure, shortened: as §2
MDA-MB-231 = assay: Antiproliferative activity against human MDA-MB-231 cells assessed as growth inhibition at 10 uM relative to control; procedure, shortened: as §2
Hs-578T = assay: Antiproliferative activity against human Hs-578T cells assessed as growth inhibition at 10 uM relative to control; conditions: read-out: GI; procedure, shortened: as §2
BT-549 = assay: Antiproliferative activity against human BT-549 cells assessed as growth inhibition at 10 uM relative to control; conditions: read-out: GI; procedure, shortened: as §2
T47D = assay: Antiproliferative activity against human T47D cells assessed as growth inhibition at 10 uM relative to control; conditions: read-out: GI; procedure, shortened: as §1
MDA-MB-468 = assay: Antiproliferative activity against human MDA-MB-468 cells assessed as growth inhibition at 10 uM relative to control; conditions: read-out: GI; procedure, shortened: as §2
OVCAR-8 = assay: Antiproliferative activity against human OVCAR-8 cells assessed as growth inhibition at 10 uM relative to control; conditions: read-out: GI; procedure, shortened: as §2

C/C(=C(/c1ccccc1)c1ccc(OCC(O)CN2CCOCC2)cc1)c1ccccc1 (configuration not stated)
inhibition of growth at 10 µM (SR): 52.8% | inhibition of growth at 10 µM (CCRF-CEM): 19.6% | inhibition of growth at 10 µM (HL-60(TB)): 39.3% | inhibition of growth at 10 µM (K562): 80.3% | inhibition of growth at 10 µM (MOLT-4): 38.5% | inhibition of growth at 10 µM (RPMI-8226): 25% | inhibition of growth at 10 µM (A549): 12.8% | inhibition of growth at 10 µM (EKVX): 3.36% | inhibition of growth at 10 µM (HOP-62): 9.9% | inhibition of growth at 10 µM (HOP-92): 19.8% | inhibition of growth at 10 µM (NCI-H226): 3.44% | growth inhibition (GI) (NCI-H23): inactive | inhibition of growth at 10 µM (NCI-H322M): 4.48% | inhibition of growth at 10 µM (NCI-H460): 7.41% | inhibition of growth at 10 µM (NCI-H522): 26.7% | inhibition of growth at 10 µM (COLO 205): 30.6% | growth inhibition (GI) (HCC 2998): inactive | inhibition of growth at 10 µM (HCT-116): 53.6% | inhibition of growth at 10 µM (HCT-15): 46.2% | inhibition of growth at 10 µM (HT-29): 86.9% | inhibition of growth at 10 µM (KM12): 36.4% | inhibition of growth at 10 µM (SW-620): 11.4% | growth inhibition (GI) (SF-295): inactive | inhibition of growth at 10 µM (SF-539): 25.8% | growth inhibition (GI) (SNB-19): inactive | inhibition of growth at 10 µM (SNB-75): 8.61% | inhibition of growth at 10 µM (U-251): 19.9% | inhibition of growth at 10 µM (LOX IMVI): 12.2% | inhibition of growth at 10 µM (Malme-3M): 24.8% | inhibition of growth at 10 µM (M14): -45.1% | inhibition of growth at 10 µM (MDA-MB-435): 9.29% | inhibition of growth at 10 µM (SK-MEL-2): 1.12% | inhibition of growth at 10 µM (SK-MEL-28): 10% | inhibition of growth at 10 µM (SK-MEL-5): 12.9% | inhibition of growth at 10 µM (UACC-257): 6.64% | inhibition of growth at 10 µM (UACC-62): 3% | inhibition of growth at 10 µM (IGROV-1): 3.82% | inhibition of growth at 10 µM (OVCAR-3): 9.6% | inhibition of growth at 10 µM (OVCAR-4): 10.7% | inhibition of growth at 10 µM (NCI/ADR-RES): 6.78% | inhibition of growth at 10 µM (SK-OV-3): 8.68% | inhibition of growth at 10 µM (786-0): 32.9% | inhibition of growth at 10 µM (A498): 8.44% | inhibition of growth at 10 µM (ACHN): 1.16% | inhibition of growth at 10 µM (CAKI-1): 19.9% | inhibition of growth at 10 µM (SN12C): 11.6% | inhibition of growth at 10 µM (TK-10): 5.68% | inhibition of growth at 10 µM (UO-31): 26.3% | inhibition of growth at 10 µM (PC-3): 28.2% | inhibition of growth at 10 µM (DU-145): 1.88% | inhibition of growth at 10 µM (MCF7): 15.8% | growth inhibition (GI) (MDA-MB-231): inactive | inhibition of growth at 10 µM (Hs-578T): 9.19% | inhibition of growth at 10 µM (BT-549): 6.69% | inhibition of growth at 10 µM (T47D): 39.7% | inhibition of growth at 10 µM (MDA-MB-468): 14.9% | inhibition of growth at 10 µM (OVCAR-8): 11.5%
